Measured values taken from article PMC11865470 (Communications Biology, 2025).

Assays:
KV7.1 = test: whole-cell patch-clamp, off-target channel, 10 μM compound; type: cell-based, Homo sapiens; conditions: for sensitivity of channel to compound: vs 0.1% DMSO
Summary of the method: (§1)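 KV channels in transiently transfected HEK293T cells, whole-cell. Pipette (mM): 140 KCl, 2.5 MgCl2, 11 EGTA, 10 HEPES, pH 7.4. Bath (mM): 145 NaCl, 2.8 KCl, 2 CaCl2, 1 MgCl2, 10 glucose, 10 HEPES, pH 7.4. 0.1% DMSO bath applied, then 10 μM test compound. DMSO vs compound inhibition ratio compared by unpaired t-test, n = 5.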

CaV1.2 = CaV1.2 (Mus musculus, UniProt Q01815); test: whole-cell patch-clamp, off-target channel, 10 μM compound; type: cell-based; conditions: for sensitivity of channel to compound: vs 0.1% DMSO
Summary of the method: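 CaV channels in transfected HEK293T cells, whole-cell. Pipette (mM): 120 CsMeSO3, 2 Mg-ATP, 11 EGTA, 10 HEPES, pH 7.4. Bath (mM): 138 NaCl, 5.6 KCl, 2.6 CaCl2, 20 TEA-Cl, 5 glucose, 5 HEPES, pH 7.4. 0.1% DMSO bath applied before 10 μM test compound. Inhibition ratios compared by unpaired t-test, n = 5.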

KV3.4 = target: T1, KV3.4 (Homo sapiens, UniProt Q03721); test: whole-cell patch-clamp, off-target channel, 10 μM compound; type: cell-based; conditions: vs 0.1% DMSO
T1 sequence (Q03721 1-635): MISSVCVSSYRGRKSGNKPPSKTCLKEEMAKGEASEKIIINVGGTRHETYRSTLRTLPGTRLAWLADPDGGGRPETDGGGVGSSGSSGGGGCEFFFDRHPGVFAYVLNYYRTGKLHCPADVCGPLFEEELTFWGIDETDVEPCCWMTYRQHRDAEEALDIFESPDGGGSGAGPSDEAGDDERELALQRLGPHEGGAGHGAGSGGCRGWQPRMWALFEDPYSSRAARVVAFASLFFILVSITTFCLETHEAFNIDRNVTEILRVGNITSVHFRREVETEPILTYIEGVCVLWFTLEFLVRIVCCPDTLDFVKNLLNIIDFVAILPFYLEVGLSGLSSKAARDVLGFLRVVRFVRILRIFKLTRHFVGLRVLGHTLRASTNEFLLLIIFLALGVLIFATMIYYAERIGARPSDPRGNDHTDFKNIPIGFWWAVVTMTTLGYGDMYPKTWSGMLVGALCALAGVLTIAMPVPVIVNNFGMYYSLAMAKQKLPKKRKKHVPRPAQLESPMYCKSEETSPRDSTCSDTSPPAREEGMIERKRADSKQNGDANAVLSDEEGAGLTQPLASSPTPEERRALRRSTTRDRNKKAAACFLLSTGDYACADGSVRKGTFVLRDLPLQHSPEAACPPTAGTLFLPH
Summary of the method: as §1

KV3.1 = target: T2, KV3.1 (Mus musculus, UniProt P15388); test: as above; type: cell-based; conditions: for sensitivity of channel to compound: vs 0.1% DMSO
T2 sequence (P15388 1-585 isoform P15388-3): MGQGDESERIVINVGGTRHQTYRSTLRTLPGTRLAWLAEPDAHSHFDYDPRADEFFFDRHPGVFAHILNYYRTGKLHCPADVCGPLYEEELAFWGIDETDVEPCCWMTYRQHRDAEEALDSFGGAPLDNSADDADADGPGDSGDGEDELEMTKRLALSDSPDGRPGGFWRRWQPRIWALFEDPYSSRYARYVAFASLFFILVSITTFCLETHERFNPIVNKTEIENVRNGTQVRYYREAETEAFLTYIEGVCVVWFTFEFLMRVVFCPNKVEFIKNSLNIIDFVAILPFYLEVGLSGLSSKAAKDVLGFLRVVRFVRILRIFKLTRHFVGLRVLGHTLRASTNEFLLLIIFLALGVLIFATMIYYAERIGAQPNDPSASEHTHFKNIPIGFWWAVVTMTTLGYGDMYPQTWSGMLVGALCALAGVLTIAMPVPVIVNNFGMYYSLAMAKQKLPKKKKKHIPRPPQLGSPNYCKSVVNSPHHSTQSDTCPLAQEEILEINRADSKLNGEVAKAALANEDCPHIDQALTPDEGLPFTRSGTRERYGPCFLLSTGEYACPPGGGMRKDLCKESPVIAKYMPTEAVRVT
Summary of the method: as §1

mouse Otop3 (mOtop3) = target: T3, mouse Otop3 (mOtop3) (Mus musculus, UniProt Q80UF9); test: whole-cell patch-clamp, pH 5.5-evoked currents; type: cell-based; conditions: 10 μM
T3 sequence (Q80UF9 1-577): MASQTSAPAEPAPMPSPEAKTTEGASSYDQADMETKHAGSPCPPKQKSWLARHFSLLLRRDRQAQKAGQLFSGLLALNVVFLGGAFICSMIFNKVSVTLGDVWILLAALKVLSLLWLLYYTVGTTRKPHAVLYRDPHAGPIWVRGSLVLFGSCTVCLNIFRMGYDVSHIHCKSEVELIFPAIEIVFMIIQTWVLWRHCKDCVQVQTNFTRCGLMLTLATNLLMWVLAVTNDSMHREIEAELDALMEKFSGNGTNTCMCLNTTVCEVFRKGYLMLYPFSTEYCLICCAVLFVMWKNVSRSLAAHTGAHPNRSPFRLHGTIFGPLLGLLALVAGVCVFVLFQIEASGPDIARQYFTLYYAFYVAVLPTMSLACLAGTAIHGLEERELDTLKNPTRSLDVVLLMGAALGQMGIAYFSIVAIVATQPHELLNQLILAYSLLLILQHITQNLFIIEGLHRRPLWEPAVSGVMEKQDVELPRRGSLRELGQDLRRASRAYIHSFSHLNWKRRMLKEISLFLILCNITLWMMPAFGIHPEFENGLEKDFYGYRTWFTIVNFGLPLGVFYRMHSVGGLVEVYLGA
Summary of the method: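 Channel plasmid (2.5 μg) was co-transfected with EGFP plasmid (0.5 μg) using Lipofectamine 2000 into PAC-knockout HEK293T cells. Whole-cell recording 16–24 h after seeding, with Cs-aspartate pipette solution (pH 7.3). Currents evoked by pH 5.5 bath (160 mM NMDG-Cl, 2 mM CaCl2, 10 mM MES); test compound 10 μM.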

CaV1.2, sequence (Q01815 whole entry): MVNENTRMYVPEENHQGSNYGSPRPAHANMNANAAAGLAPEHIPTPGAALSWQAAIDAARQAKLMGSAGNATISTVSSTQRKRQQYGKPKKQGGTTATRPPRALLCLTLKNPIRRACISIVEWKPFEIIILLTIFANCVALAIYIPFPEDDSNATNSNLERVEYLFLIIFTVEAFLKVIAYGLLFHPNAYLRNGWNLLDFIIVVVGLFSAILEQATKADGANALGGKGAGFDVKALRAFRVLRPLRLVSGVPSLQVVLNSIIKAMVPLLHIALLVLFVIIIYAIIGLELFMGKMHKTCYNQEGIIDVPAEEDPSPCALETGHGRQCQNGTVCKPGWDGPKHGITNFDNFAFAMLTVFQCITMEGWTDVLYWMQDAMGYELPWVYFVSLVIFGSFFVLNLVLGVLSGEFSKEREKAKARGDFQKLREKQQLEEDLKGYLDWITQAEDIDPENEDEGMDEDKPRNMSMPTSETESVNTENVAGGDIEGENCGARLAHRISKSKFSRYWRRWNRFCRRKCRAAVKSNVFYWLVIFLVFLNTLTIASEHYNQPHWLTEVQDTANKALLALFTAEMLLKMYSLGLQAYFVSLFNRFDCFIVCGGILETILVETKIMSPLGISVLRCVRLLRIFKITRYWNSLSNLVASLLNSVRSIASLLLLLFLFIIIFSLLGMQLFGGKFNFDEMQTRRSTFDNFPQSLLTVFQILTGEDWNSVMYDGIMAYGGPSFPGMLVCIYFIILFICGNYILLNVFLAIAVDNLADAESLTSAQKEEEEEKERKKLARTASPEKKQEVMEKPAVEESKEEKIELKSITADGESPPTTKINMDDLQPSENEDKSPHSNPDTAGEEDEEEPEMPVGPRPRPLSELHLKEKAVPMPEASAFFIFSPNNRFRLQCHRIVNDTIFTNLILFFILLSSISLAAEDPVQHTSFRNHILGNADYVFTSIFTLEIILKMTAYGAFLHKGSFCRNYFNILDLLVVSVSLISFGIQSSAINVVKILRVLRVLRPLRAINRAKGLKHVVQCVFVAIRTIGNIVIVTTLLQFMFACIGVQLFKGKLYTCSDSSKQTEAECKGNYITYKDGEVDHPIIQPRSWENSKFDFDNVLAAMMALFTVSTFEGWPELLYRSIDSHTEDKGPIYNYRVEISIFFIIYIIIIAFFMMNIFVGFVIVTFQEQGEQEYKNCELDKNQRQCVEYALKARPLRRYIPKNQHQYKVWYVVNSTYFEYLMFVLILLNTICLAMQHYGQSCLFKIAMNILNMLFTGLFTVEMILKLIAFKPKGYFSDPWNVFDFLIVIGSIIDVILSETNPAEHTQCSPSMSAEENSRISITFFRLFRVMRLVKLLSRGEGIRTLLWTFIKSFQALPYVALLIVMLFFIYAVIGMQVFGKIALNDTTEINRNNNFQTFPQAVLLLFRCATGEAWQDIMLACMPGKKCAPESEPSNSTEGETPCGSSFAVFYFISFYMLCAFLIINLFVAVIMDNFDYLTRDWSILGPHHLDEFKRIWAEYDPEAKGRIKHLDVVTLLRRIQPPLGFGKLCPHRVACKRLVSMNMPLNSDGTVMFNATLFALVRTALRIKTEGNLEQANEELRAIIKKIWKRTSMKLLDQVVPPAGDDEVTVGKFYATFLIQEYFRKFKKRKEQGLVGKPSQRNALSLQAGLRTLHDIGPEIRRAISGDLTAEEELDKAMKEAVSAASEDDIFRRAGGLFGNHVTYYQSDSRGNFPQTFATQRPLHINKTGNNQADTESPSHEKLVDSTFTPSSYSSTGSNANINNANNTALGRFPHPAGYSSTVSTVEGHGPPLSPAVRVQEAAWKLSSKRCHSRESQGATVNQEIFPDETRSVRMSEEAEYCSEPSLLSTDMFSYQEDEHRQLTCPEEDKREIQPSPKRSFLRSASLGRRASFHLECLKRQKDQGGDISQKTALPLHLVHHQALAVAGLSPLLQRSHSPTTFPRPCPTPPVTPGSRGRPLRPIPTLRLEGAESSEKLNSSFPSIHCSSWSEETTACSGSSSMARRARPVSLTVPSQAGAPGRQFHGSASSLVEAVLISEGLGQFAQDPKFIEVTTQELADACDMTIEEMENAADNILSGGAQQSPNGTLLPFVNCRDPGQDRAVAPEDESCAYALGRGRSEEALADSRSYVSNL

| Compound | inhibition ratio (KV7.1) [%] | inhibition ratio (CaV1.2) [%] | sensitivity of channel to compound (KV3.4) | sensitivity of channel to compound (KV3.1) | effect on pH 5.5-evoked mOtop3 currents (mouse Otop3 (mOtop3)) | sensitivity of channel to compound (KV7.1) | sensitivity of channel to compound (CaV1.2) | inhibition ratio (KV3.1) [%] |
| --- | --- | --- | --- | --- | --- | --- | --- | --- |
| CC(C)c1noc2ncc(C(=O)c3ccccc3O)cc12 [HIMOP, (2-hydroxyphenyl)-(3-propan-2-yl-5-isoxazolo[5,4-b]pyridinyl)methanone] | 16.4 | 15.6 | completely resistant | completely resistant | did not affect |  |  |  |
| Cc1ccc(C(=O)Nc2ccc3ccccc3c2)o1 [MFaN, 5-methyl-N-2-naphthyl-2-furamide] |  |  | completely resistant |  | did not affect | completely resistant | completely resistant | 15.2 |
| Cc1cc(NC(=O)c2ccc(Br)o2)ccc1NC(=O)c1ccco1 [B2FAMP, 5-Bromo-N-[4-(2-furoylamino)-3-methylphenyl]-2-furamide] |  |  | completely resistant | completely resistant | did not affect | completely resistant | completely resistant |  |
